From ChEMBL document CHEMBL4382285, “Discovery of Novel Retigabine Derivatives as Potent KCNQ4 and KCNQ5 Channel Agonists with Improved Specificity” (ACS Med Chem Lett, 2019)

Molecular target: T1, Potassium voltage-gated channel subfamily KQT member 3 (Rattus norvegicus) (UniProt O88944)
T1 sequence (whole entry): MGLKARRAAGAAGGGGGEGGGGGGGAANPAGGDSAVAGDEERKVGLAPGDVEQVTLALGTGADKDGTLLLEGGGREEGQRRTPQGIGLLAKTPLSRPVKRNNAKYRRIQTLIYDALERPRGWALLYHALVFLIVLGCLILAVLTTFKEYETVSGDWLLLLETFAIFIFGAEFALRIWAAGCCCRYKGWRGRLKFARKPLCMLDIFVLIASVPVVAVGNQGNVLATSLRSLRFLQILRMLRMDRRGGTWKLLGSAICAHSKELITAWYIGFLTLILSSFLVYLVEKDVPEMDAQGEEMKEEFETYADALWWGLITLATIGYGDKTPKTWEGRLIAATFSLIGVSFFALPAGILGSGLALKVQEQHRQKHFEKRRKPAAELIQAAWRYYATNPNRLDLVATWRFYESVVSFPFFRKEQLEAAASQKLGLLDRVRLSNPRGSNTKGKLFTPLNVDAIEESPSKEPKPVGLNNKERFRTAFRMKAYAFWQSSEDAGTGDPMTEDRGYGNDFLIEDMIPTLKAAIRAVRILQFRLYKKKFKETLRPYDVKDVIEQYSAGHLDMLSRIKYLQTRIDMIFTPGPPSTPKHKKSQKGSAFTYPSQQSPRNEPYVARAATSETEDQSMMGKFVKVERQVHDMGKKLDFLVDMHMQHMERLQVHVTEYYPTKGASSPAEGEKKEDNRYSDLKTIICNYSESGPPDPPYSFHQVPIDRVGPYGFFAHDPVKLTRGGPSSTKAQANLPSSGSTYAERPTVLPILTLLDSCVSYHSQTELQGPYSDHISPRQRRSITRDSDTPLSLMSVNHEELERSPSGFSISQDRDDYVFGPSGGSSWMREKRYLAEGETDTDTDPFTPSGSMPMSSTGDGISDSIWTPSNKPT
Assay: Activity at rat KCNQ3 expressed in CHOK1 cells assessed as ratio of amplitude of outward current in presence of test compound to amplitude of outward current in absence of test compound at 10 uM at -10 mV by whole cell patch clamp assay
Type: cell-based
Summary of the method: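 CHO-K1 cells individually transfected with a single KCNQ subtype; whole-cell voltage clamp. Held at −80 mV, stepped from −90 to +60 mV in 10 mV increments (1500 ms), then to −120 mV for 500 ms. Outward current at −10 or +60 mV measured before (I0) and after (I) 10 μM compound; I/I0 >1 counts as activation. More than four cells per compound.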

C#CCN(Cc1ccc(F)cc1)c1ccc(NC(=O)OCC)c(NC(=O)OCC)c1
Ratio: 1.6
